Key:
[1] = approximate, from the literature; ref not given; cited from earlier work
[2] = pH of saturated solutions in biorelevant media; type: physicochemical; details: 24 h, 37 °C, pH probe; for pH of saturated solution in FaSSGF: excess solid in FaSSGF, initial pH 1.6; for pH of saturated solution in FaSSGF / pH of saturated solution in FaSSIF / pH of saturated solution in FeSSIF: 350 rpm, n = 3; for pH of saturated solution in FaSSIF: excess solid in FaSSIF, initial pH 6.5; for pH of saturated solution in FeSSIF: excess solid in FeSSIF, initial pH 5.0
Method in brief: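 Excess solid was added separately to 1 mL of each medium: FaSSIF (pH 6.5; NaTC 3 mM, lecithin 0.75 mM), FeSSIF (pH 5.0; 15 mM, 3.75 mM), FaSSGF (pH 1.6; 0.08 mM, 0.02 mM), or blank versions without NaTC and lecithin. Samples were shaken at 350 rpm for 24 h at 37 °C, then read with a pH probe. Triplicate; mean ± standard deviation, n = 3.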

Saturation = type: physicochemical; details: 24 h, 37 °C, in words; for saturation solubility in gastric media, rank among the media: FaSSGF and blank FaSSGF, pH 1.6

CCCCCCCCCC(=O)[O-].[Na+] [C10, sodium caprate]
pKa [1]: approximately 5
pH of saturated solution in FaSSGF [2]: 9.2
pH of saturated solution in FaSSIF [2]: 9.0
pH of saturated solution in FeSSIF [2]: 8.8

O=C([O-])CCCCCCCNC(=O)c1ccccc1O.[Na+] [SNAC, salcaprozate sodium]
pKa [1]: approximately 5
pH of saturated solution in FaSSGF [2]: 7.6
pH of saturated solution in FaSSIF [2]: 7.9
pH of saturated solution in FeSSIF [2]: 7.7
saturation solubility in gastric media, rank among the media (Saturation): lowest
saturation solubility in FaSSIF, rank among the media (Saturation; FaSSIF, pH 6.5): highest

insulin: recombinant human insulin procured from Merck KGaA, used as model peptide
pH of media in the presence of excess material, all media investigated ([2]; FaSSIF, FeSSIF, FaSSGF and blank equivalents): did not appear to impact media pH
saturation solubility in gastric media, rank among the media (Saturation): highest solubility
